Experimental data published in PMC3730172 (Scientific Reports, 2013).
Where a chain is given by its changes, count along the chain named. Values joined by “and” are separate entries in the source; they are usually repeats but may differ in a detail not shown here. Identical values can stand only once.

Legend:
[1] = molecular target: T1, striatum-enriched phosphatase (STEP) (Homo sapiens, UniProt P54829); assay: Dephosphorylation of pp-ERK2 protein by STEP in vitro; format: biochemical; conditions: 1.5 μM Cd^2+, pH 8.0, 37°C
T1 sequence (P54829 1-565): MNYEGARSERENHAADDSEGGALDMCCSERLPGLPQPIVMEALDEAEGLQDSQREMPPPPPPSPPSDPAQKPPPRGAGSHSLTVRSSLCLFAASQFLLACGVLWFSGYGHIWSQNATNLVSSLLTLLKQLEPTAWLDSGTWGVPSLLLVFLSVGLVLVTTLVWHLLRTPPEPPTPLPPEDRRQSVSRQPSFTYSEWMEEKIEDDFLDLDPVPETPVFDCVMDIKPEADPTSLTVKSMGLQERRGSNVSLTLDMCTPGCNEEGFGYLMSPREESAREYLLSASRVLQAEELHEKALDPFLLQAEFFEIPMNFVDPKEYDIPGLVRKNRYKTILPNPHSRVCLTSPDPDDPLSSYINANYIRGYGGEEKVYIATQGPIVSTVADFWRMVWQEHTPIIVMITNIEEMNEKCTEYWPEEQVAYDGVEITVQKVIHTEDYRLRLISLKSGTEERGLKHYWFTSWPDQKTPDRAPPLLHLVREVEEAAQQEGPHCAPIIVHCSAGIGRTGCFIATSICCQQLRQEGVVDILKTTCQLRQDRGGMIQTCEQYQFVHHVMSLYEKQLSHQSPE

[2] = molecular target: T2, PPM1A (Homo sapiens, UniProt P35813); assay: Dephosphorylation of pp-ERK2 protein by PPM1A in vitro; format: biochemical; conditions: 1.5 μM Cd^2+, 1 mM Mn^2+, pH 8.0, 37°C, wild-type PPM1A
T2 sequence (P35813 1-382): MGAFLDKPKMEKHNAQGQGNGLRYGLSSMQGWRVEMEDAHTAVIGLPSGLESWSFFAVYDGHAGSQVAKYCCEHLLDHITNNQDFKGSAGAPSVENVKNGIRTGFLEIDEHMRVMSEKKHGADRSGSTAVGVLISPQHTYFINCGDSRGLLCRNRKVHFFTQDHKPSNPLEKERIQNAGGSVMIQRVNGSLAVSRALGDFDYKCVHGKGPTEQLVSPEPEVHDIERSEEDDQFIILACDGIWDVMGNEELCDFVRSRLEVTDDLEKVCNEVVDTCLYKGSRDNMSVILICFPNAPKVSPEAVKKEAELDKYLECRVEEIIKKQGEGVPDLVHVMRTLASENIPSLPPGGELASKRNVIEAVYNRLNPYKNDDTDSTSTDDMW
Summary of the method: (§1)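 Recombinant doubly phosphorylated ERK2 as substrate in 0.05 M Tris/0.05 M Bis-Tris/0.1 M acetate, pH 8.0, 37°C, 1 mM Mn2+, with or without 1.5 µM Cd2+; reactions started by adding phosphatase, stopped by boiling in SDS buffer (100°C, 10 min); phospho-ERK (pT/pY) by Western blot; triplicate, mean ± standard error.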

[3] = system: PC12 cells; assay: Apoptosis assay in PC12 cells; format: cell-based; conditions: 1.5 or 2.5 μM Cd^2+, 24 h
[4] = molecular target: T3, PPM1G (Homo sapiens, UniProt O15355); assay: PPM1G-catalyzed pNPP hydrolysis, metal ion activation and inhibition; format: biochemical; conditions: PPM1G wild type, Mn^2+ as variable substrate, pH 8.0, 25°C
T3 sequence (O15355 1-546): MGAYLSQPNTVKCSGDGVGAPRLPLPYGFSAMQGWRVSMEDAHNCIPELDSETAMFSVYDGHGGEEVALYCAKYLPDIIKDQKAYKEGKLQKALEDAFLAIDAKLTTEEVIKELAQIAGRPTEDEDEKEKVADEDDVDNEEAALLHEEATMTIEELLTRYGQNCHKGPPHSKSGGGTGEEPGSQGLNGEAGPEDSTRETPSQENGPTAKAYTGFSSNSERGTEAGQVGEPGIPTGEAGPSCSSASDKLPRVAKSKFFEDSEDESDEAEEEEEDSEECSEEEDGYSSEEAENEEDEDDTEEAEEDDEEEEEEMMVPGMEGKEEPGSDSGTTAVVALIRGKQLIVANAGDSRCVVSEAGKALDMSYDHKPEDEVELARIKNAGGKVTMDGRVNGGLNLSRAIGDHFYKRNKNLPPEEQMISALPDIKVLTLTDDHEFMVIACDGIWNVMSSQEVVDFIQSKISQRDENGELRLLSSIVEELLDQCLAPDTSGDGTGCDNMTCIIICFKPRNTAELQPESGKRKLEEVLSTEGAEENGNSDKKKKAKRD
Summary of the method: (§2)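 Recombinant N-terminal His-tagged human wild-type enzyme in pNPP buffer (0.05 M Tris/0.05 M Bis-Tris/0.1 M acetate), pH 8.0, 25°C. Metal activation: Mn2+ varied 1 to 100 mM with saturating pNPP (10-40 mM), EDTA stop, 405 nm, Michaelis-Menten fit. Inhibition: pNPP fixed at 20 mM, Mn2+ varied, Cd2+ at 0, 0.25, 0.5 and 1.0 µM; double-reciprocal analysis.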

[5] = molecular target: T3, PPM1G; assay: Dephosphorylation of pp-ERK2 protein by PPM1G in vitro; format: biochemical; conditions: 1.5 μM Cd^2+, 1 mM Mn^2+, pH 8.0, 37°C
Summary of the method: as §1

[6] = molecular target: T3, PPM1G; assay: PPM1G-catalyzed hydrolysis of pp-ERK and pp-P38 phospho-peptides; format: biochemical; conditions: pp-ERK and pp-P38 phospho-peptide substrates
[7] = system: PPM1A D239K-regulated P38 and JNK-1 phosphorylation in HEK293 cells; format: cell-based, human; conditions: HEK293, PPM1A D239K overexpression, 1.5 μM Cd^2+
Summary of the method: (§3)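 Transfected HEK293 (Flag-tagged wild-type PPM1A, D239K mutant, or control vector) starved 12 h at 36 h post-transfection, then exposed to 1.5 µM CdCl2 or none for 6 h before sorbitol (0.4 M, 20 min, 37°C). Phospho-P38 and phospho-JNK by immunoblotting of cleared lysates (equal protein, BCA); data from ≥3 experiments.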

[8] = system: PC12 cells overexpressing PPM1A D239K; assay: Apoptosis assay in PC12 cells overexpressing PPM1A D239K; format: cell-based; conditions: overexpression of Cd^2+ insensitive mutant D239K; 1.5 and 2.5 μM, 24 h
[9] = molecular target: T4, PHLPP2 catalytic domain (Homo sapiens, UniProt Q6ZVD8); assay: Cadmium inhibition assay of PHLPP2 catalytic domain; format: biochemical; conditions: pNPP, pH 8.0, 25°C
T4 sequence (Q6ZVD8 784-1033): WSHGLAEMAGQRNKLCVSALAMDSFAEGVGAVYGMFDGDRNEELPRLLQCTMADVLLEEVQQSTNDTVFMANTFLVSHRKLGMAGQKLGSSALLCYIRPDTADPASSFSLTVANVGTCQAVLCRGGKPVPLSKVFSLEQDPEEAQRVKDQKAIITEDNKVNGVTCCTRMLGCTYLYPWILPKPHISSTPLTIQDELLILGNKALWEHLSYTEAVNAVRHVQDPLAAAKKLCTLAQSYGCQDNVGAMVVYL
Summary of the method: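 His-tagged human PHLPP2 catalytic domain (residues 784-1033) expressed from pET-30a; pNPP hydrolysis in 0.05 M Tris, 0.05 M Bis-Tris, 0.1 M acetate, pH 8.0, 25°C, stopped with 0.5 M EDTA pH 10.0; p-nitrophenol at 405 nm.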

[10] = system: HEK293 cells; assay: Cell cycle assay in PPM1A-overexpressing HEK293 cells; format: cell-based, human; conditions: HEK293, PPM1A overexpression, 1.5 μM Cd^2+, 24 h
Summary of the method: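 HEK293 transfected with Flag-PPM1A, serum-starved 12 h (36 h post-transfection), given 1.5 µM CdCl2 for 24 h with cycling restarted by 10% FBS medium. Cells fixed in 75% ethanol at 4°C overnight, resuspended in PBS with 0.1% NaN3, stained with propidium iodide (50 µg/ml); DNA content by flow cytometry, G2/M percentage; ≥3 repeats.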

[11] = molecular target: T5, PPM1A D282A (Homo sapiens, UniProt P35813, D282A); assay: Dephosphorylation of pp-ERK2 protein by PPM1A D282A in vitro; format: biochemical; conditions: 1.5 μM Cd^2+
T5 sequence (P35813 1-382 D282A): T2 sequence (P35813 1-382) with D282A
Summary of the method: as §1

[12] = molecular target: T2, PPM1A; assay: PPM1A-catalyzed pNPP hydrolysis, metal ion activation and inhibition; format: biochemical; conditions: PPM1A wild type, Mn^2+ as variable substrate, pH 8.0, 25°C
Summary of the method: as §2

[13] = system: PPM1A-regulated P38 and JNK-1 phosphorylation in HEK293 cells; format: cell-based, human; conditions: HEK293, PPM1A overexpression, 1.5 μM CdCl2 6 h, sorbitol 0.4 M 20 min
Summary of the method: as §3

[14] = molecular target: PP2A (Homo sapiens, UniProt P67775); assay: Cadmium inhibition assay of PP2A; format: biochemical; conditions: pNPP, pH 8.0, 25°C
Summary of the method: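 Commercial PP2A assayed on pNPP in 0.05 M Tris/0.05 M Bis-Tris/0.1 M acetate at pH 8.0 and 25°C; EDTA (0.5 M, pH 10.0) stop; p-nitrophenol at 405 nm.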

[15] = system: PPM1A-regulated ERK phosphorylation in HEK293 cells; assay: EGF-stimulated ERK phosphorylation in PPM1A-overexpressing HEK293 cells; format: cell-based, human; conditions: HEK293, PPM1A overexpression, 1.5 μM Cd^2+, EGF 5 ng/ml 5 min
Summary of the method: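 HEK293 in DMEM (25 mM glucose, 10% FBS, penicillin/streptomycin), 37°C, 5% CO2, transiently transfected with Flag-tagged phosphatase or control vector. 36 h post-transfection, serum-starved 12 h, 1.5 µM CdCl2 or none for 6 h, then EGF 5 ng/ml, 5 min, 37°C. Lysates immunoblotted for phospho-ERK or phospho-AKT Ser473; actin loading control; ≥3 experiments.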

[16] = molecular target: T2, PPM1A; assay: PPM1A-catalyzed hydrolysis of pp-ERK and pp-P38 phospho-peptides; format: biochemical; conditions: pp-ERK and pp-P38 phospho-peptide substrates
[17] = molecular target: T6, PPM1A D239K (Homo sapiens, UniProt P35813, D239K); assay: Dephosphorylation of pp-ERK2 protein by PPM1A D239K in vitro; format: biochemical; conditions: 1.5 μM Cd^2+
T6 sequence (P35813 1-382 D239K): T2 sequence (P35813 1-382) with D239K
Summary of the method: as §1

PP2A, sequence (P67775 whole entry): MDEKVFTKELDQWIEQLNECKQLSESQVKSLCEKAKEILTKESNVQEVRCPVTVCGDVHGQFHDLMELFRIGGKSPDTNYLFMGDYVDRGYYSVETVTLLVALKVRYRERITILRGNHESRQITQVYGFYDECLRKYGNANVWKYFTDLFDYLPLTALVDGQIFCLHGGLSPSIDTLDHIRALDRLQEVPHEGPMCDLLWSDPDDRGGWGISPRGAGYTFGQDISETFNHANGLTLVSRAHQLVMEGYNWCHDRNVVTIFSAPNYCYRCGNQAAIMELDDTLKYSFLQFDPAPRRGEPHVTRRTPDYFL
PP2A, sequence (P30153 2-589 partner limits assumed): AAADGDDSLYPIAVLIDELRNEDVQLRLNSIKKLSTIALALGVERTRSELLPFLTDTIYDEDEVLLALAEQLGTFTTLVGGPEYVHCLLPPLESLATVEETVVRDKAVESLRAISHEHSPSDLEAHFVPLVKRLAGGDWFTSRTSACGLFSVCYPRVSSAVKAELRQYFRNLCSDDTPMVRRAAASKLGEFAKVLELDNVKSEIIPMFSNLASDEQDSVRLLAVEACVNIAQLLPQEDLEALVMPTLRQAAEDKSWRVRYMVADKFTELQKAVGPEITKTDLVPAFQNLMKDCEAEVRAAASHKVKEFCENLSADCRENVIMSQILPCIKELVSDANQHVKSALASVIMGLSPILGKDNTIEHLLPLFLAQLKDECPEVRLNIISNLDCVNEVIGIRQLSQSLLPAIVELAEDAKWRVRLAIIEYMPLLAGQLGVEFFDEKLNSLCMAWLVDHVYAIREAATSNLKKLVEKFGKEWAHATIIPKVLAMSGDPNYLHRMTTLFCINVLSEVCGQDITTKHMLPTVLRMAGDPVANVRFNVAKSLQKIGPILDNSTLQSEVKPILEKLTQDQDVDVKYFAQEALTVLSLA

For [Cd+2] [Cd^2+, cadmium], the “effect on dephosphorylation of phospho-ERK” value (“effect on dephosphorylation” below) [1] was “no effect”, the “effect on dephosphorylation” value [2] was “substantially blocked” and the PC12 cell apoptosis [3] was “induced”. For the same compound, the Ki [4] was < 1 µM and ~1 µM, the “effect on dephosphorylation” value [5] was “substantially blocked” and the IC50 [6] was “low micromolar range”. The “effect on D239K block of sorbitol-induced P38 and JNK-1 phosphorylation” value [7] was “much weaker effects”, the PC12 cell apoptosis [8] was “did not promote” and the IC50 [9] was 3000 µM. For the same compound, the “effect on PPM1A-induced increase in proportion of cells in G2/M” value [10] was “greatly reversed”, the “effect on dephosphorylation” value [11] was “minimally affected” and the Ki [12] was < 1 µM and ~1 µM. For the same compound, the “effect on PPM1A block of sorbitol-induced P38 and JNK-1 phosphorylation” value [13] was “drastically reversed”, the IC50 [14] was 130 µM and the “effect on PPM1A reduction of EGF-induced ERK phosphorylation” value [15] was “reversed”. The IC50 [16] was “low micromolar range” and the “effect on dephosphorylation” value [17] was “minimally affected”.
